Data set [1] addresses T1, Bifunctional epoxide hydrolase 2 (Homo sapiens, UniProt P34913).
T1 sequence (P34913 whole entry): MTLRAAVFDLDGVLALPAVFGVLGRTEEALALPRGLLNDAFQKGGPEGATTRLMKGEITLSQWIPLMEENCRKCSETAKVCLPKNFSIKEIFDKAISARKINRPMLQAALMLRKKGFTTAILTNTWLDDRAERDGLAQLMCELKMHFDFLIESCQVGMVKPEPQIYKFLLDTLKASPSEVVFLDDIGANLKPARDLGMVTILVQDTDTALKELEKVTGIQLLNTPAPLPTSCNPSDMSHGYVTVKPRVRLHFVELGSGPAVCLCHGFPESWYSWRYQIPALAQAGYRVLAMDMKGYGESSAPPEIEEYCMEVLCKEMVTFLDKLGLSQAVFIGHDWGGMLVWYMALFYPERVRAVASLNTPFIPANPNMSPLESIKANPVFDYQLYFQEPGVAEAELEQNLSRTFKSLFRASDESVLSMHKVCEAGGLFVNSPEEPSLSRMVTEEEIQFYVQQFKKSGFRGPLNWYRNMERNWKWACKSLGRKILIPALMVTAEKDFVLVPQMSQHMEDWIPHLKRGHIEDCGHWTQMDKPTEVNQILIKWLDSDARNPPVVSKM
Kind of data set: Inhibition of recombinant human soluble epoxide hydrolase using CMNPC as substrate preincubated for 5 mins followed by substrate addition and measured at 30 secs interval for 10 mins by fluorescence assay.

Data set [2] can be described thus: Apparent permeability across basolateral to apical side in human Caco-2 cells at 10 uM measured after 2 hrs by LC-MS/MS analysis. The settings on record: caco-2, 2 h.
Data set [3] in a line: Selectivity ratio of inhibition of recombinant human CYP1A2 to IC50 for inhibition of recombinant mouse soluble epoxide hydrolase.
Data set [4] is described as follows: Selectivity ratio of inhibition of recombinant human CYP2C19 to IC50 for inhibition of recombinant mouse soluble epoxide hydrolase.
Data set [5] can be described thus: Selectivity ratio of inhibition of recombinant human CYP3A4 to IC50 for inhibition of recombinant mouse soluble epoxide hydrolase using DBF as substrate.
The nature of data set [6]: Apparent volume of distribution in CD-1 mouse at 1 mg/kg, ip measured up to 24 hrs by LC-MS analysis. Format: ADME, organism-based. Conditions: in vivo. In outline: (§1)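 Single dose, 1 mg/kg, given to mice intravenously or intraperitoneally. Parameters are taken from the plasma concentration–time profile: T1/2, Tmax, Cmax, C0 (iv only), AUClast, AUCINF_obs, Vz and Cl. Bioavailability is derived from ip versus iv exposure.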

Data set [7] is described as follows: Initial plasma concentration in CD-1 mouse at 1 mg/kg, iv measured up to 24 hrs by LC-MS analysis. Format: ADME, organism-based. Conditions: in vivo. An outline of the steps: as §1
Data set [8] is described as follows: AUC (infinity) in CD-1 mouse at 1 mg/kg, iv measured up to 24 hrs by LC-MS analysis. Format: ADME, organism-based. More on the design: route intravenous, dose 1 mg/kg, time <=24. Conditions: in vivo. An outline of the steps:
as §1

Data set [9] can be described thus: Apparent volume of distribution in CD-1 mouse at 1 mg/kg, iv measured up to 24 hrs by LC-MS analysis. Format: ADME, organism-based. Conditions: in vivo. In outline: as §1
Data set [10] can be described thus: Acute toxicity in CD-1 mouse assessed as effect on body weight at 5 to 80 mg/kg, ip administered daily for 5 days and measured for 5 days. The settings on record: in vivo, 240 h, dose 5-80 mg/kg, time 10 day. Format: organism-based. In outline:
(§2)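 Mice received the compound intraperitoneally once a day for five consecutive days at 5, 10, 20 and 80 mg/kg. Acute toxicity was judged from body weight during treatment, apparent behaviour problems and the presence of petechiae.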

A short description of data set [11]: Acute toxicity in CD-1 mouse assessed as petechiae at 5 to 80 mg/kg, ip administered daily for 5 days. Format: organism-based. Conditions: in vivo, 120 h, dose 5-80 mg/kg, time 5 day. An outline of the steps: as §2
Data set [12] deals with Mus musculus. Kind of data set: Protection against cerulein-induced acute pancreatitis in C57BL/6J mouse assessed as reduction in ATF3 mRNA level at 3 mg/kg administered 24 hrs post-cerulein addition and measured after 24 hrs by Trisure-reagent based RT-PCR analysis. Format: functional, organism-based. An outline of the steps:
(§3)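 Post-induction (treatment) protocol in C57BL/6J mice. Acute pancreatitis is induced by several cerulein administrations, followed by ip sEH inhibitor at 3 or 30 mg/kg. Pancreatic mRNA of TNF-α, IL-1β, MCP-1 and ATF3 is quantified against control and cerulein-only groups. Mean ± SEM, n = 5 per group.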

The test system of data set [13] is Mus musculus. Kind of data set: Protection against cerulein-induced acute pancreatitis in C57BL/6J mouse assessed as reduction in IL-1beta mRNA level at 30 mg/kg administered 24 hrs post-cerulein addition and measured after 24 hrs by Trisure-reagent based RT-PCR analysis. Format: functional, organism-based. In outline:
as §3

Data set [14] concerns Mus musculus. Briefly: Protection against cerulein-induced acute pancreatitis in C57BL/6J mouse assessed as reduction in MCP1 mRNA level at 30 mg/kg administered 24 hrs post-cerulein addition and measured after 24 hrs by Trisure-reagent based RT-PCR analysis. Format: functional, organism-based. An outline of the steps:
as §3

Data set [15] deals with Mus musculus. Briefly: Protection against cerulein-induced acute pancreatitis in C57BL/6J mouse assessed as reduction in ATF3 mRNA level at 30 mg/kg administered 24 hrs post-cerulein addition and measured after 24 hrs by Trisure-reagent based RT-PCR analysis. Format: functional, organism-based. An outline of the steps:
as §3

Data set [16] relates to Mus musculus. Briefly: Protection against cerulein-induced acute pancreatitis in C57BL/6J mouse assessed as reduction in IL-1beta mRNA level at 30 mg/kg administered twice per day for 5 days followed by cerulein addition and measured 24 hrs post-last dose by Trisure-reagent based RT-PCR analysis. Format: functional, organism-based. The settings on record: time 6.0 day. An outline of the steps:
(§4)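 Pre-induction (prevention) protocol in C57BL/6J mice. Inhibitor is given ip at 30 mg/kg before cerulein induction of acute pancreatitis. Pancreatic mRNA of TNF-α, IL-1β, MCP-1 and ATF3 is compared with control and cerulein-only mice. Mean ± SEM, n = 5 per group.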

In data set [17] the test system is Mus musculus. Briefly: Protection against cerulein-induced acute pancreatitis in C57BL/6J mouse assessed as reduction in MCP1 mRNA level at 30 mg/kg administered twice per day for 5 days followed by cerulein addition and measured 24 hrs post-last dose by Trisure-reagent based RT-PCR analysis. Format: functional, organism-based. Conditions: time 6.0 day. In outline: as §4

Data set [18] deals with Mus musculus. Briefly: Protection against cerulein-induced acute pancreatitis in C57BL/6J mouse assessed as reduction in edema at 30 mg/kg administered 24 hrs post-cerulein addition and measured after 24 hrs by H and E staining based histological analysis. Format: functional, organism-based. An outline of the steps:
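H&E-stained pancreas sections are scored for edema and inflammation. Groups are control, cerulein and cerulein plus inhibitor, in both the pre-induction and post-induction cerulein acute pancreatitis models in mice.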

Molecules are shown by their SMILES. Calls of active or inactive are those of the source. The calls are words filed in the database; no cut-off is given here. Where only a bound is given, the exact number is not on record here.

Turning to `CC(=O)N1CCC(NC(=O)NC23CC4CC(CC(C4)O2)C3)CC1`, in [1], the IC50 was 29.9 nM. Besides, the Papp in data set [2] was determined as 94.5 nm/s. Further, the Selectivity ratio in data set [3], in data set [4] and in data set [5] was over 100 throughout.
For the molecule `CC(C)S(=O)(=O)N1CCC(NC(=O)NC23CC4CC(CC(C4)O2)C3)CC1`, the Vz came out at 124.02 L/kg in [6] and 67.73 L/kg in data set [9]. The same molecule displayed a C0 in data set [7] of 236.23 ng/mL. This molecule registered an exposure (AUC) in [8] of 59.63 ng·h/mL. Moreover, the Activity entry in [10] and in [11] was “Non-Toxic” throughout. Moreover, the outcome in [12] was inactive. The result in [13], in data set [14], in data set [15], in data set [16], in data set [17] and in data set [18] was Active.

Source of the values: ChEMBL document CHEMBL4725350, “2-Oxaadamant-1-yl Ureas as Soluble Epoxide Hydrolase Inhibitors: In Vivo Evaluation in a Murine Model of Acute Pancreatitis” (J Med Chem, 2020).
